High-throughput results (PubChem BioAssay)
Most compounds without a hit are left out; they make up all but 2.9% or so of the library.
Kir21 block: inhibitors of mouse Kir2.1 inward-rectifier potassium channel | P35561 | HEK293-Kir2.1, FluxOR thallium flux fluorescence; hits give low values | B-score at 10 µM | actives 0.85% (n = 310,000);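 active means fluorescence ratio B-score at or below minus 3 SD of library scores, with starting-brightness B-score within 2 SD, cut at about -4.2 in these data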;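 further: channel flux triggered by added potassium and thallium sulfate stimulus; B-score of peak minus minimum fluorescence over baseline after thallium stimulus; more negative B-score means stronger Kir2.1 block with less thallium influx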
Target sequence (P35561 whole entry, looked up): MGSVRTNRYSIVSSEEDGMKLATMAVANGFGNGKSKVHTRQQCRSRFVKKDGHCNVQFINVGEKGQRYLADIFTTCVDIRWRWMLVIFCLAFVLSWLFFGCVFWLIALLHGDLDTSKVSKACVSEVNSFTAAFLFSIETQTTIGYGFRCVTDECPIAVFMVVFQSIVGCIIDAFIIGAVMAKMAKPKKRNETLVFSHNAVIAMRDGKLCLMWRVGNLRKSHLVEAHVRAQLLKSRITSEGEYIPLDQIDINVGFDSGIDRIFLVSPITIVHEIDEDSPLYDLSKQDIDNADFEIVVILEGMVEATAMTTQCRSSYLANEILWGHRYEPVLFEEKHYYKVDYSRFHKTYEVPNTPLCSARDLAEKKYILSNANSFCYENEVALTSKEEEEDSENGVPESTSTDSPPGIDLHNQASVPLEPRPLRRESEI
TRPC6 activator: activators of mouse TRPC6 channel. Q61143. HEK293-TRPC6 membrane potential dye fluorescence; hits give high values. B-score at 10 µM. actives 0.13% (n = 310,000). AID 2550;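 active means B-score of the integrated fluorescence ratio above library mean plus 3 SD, and starting fluorescence ratio within library mean plus 5 SD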;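 further: higher score means more depolarization so channel activation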
TRPC4 act: TRPC4 (mouse) channel activation. B-score at 10 µM. AID 2237. actives 0.49% (n = 310,000). HEK293 TRPC4beta/mu-opioid, Fluo4 calcium fluorescence; hits give high values. Q9QUQ5;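 active means B-score above 5 SD of library B-scores, and initial fluorescence ratio not above library mean plus 5 SD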;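 further: positive B-score marks a calcium rise read as TRPC4 activation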
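Incubation: 45 min room-temperature Fluo4 loading, 110 s read / System: HEK293 cells stably co-expressing mouse TRPC4beta and mu-opioid receptor / Signal: Fluo4 fluorescence, kinetic / Control set: buffer (low) and maximal DAMGO (high) / Measure: integrated baseline-normalised fluorescence ratio, converted to per-well B score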
TRPC4 PAM: allosterically enhances the mouse TRPC4 cation channel | Q9QUQ5 | actives 0.42% (n = 310,000) | HEK293 TRPC4beta/mu-opioid, DAMGO EC20, Fluo-4 Ca2+ flux; hits give high values | B-score at 10 µM;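 active means B-score of calcium response area above 5 SD of library B-scores, with initial fluorescence ratio within 5 SD of library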
TRPC6 inhibitor: mouse TRPC6 channel inhibition; HEK293-TRPC6, membrane potential dye, ACh-evoked depolarization; hits give low values; B-score at 10 µM; Q61143; AID 2553; actives 1.1% (n = 310,000);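 active means B-score under library mean minus 3 SD, initial fluorescence not abnormally high, positive integrated signal ratio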;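 further: B-score derived from integrated fluorescence ratio over the kinetic read; more negative B-score means stronger inhibition of depolarization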
TRPC4 inh: inhibitors of mouse TRPC4 channel | Q9QUQ5 | HEK293 TRPC4beta/mu-opioid, DAMGO-evoked Fluo4 calcium flux; hits give low values | B-score at 10 µM | actives 0.39% (n = 300,000) | AID 2247;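 active means B-score over 3 SD under the library average, no early fluorescence shift, positive overall ratio signal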
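Material: HEK293 cells with stable TRPC4beta plus mu-opioid receptor expression / Probe or stimulus: DAMGO in two steps, submaximal then maximal / Compound: single concentration per test compound / Technique: kinetic Fluo4 fluorescence imaging of calcium influx / Read-out: per-well B score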
TRPC4 spec 2: second check of whether TRPC6 inhibitors also affect mouse TRPC4; shares compounds with TRPC6 inhibitor; HEK293 TRPC4/MOR, membrane potential dye fluorescence; channel activated by saturating DAMGO dose; inhibition, % at 10 µM; actives 42% (n = 920);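 active means compounds whose fluorescence signal differed from control wells by over 3 SD, either direction, in both duplicate plates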
TRPC4 spec: selectivity of TRPC6 inhibitors: effect on mouse TRPC4; HEK293 TRPC4/mu-opioid, membrane potential fluorescence; shares compounds with TRPC6 inhibitor; actives 61% (n = 920); activity change, negative = inhibition, % at 10 µM;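 active means rise or fall in signal beyond 3 SD of buffer-only wells in both replicate plates, either sign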;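 further: integrated kinetic ratio of fluorescence range over baseline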
HEK293 MPD ctr 2-1: second check of TRPC6 inhibitor effects in parental HEK293 cells | parental HEK293 membrane potential dye fluorescence; maximal acetylcholine challenge after compound addition | shares compounds with TRPC6 inhibitor | signal change vs control, % at 10 µM | actives 31% (n = 920);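 active means membrane potential signal moving either way by over 3 SD of the maximum-effect control, in both duplicate plates, meaning non-specific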
HEK293 MPD ctr-1: parental HEK293 nonspecific activity of TRPC6 inhibitors; shares compounds with TRPC6 inhibitor; parental HEK293 membrane potential dye fluorescence; membrane potential signal change, % at 10 µM; actives 60% (n = 920); AID 2780;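 active means membrane potential signal shifting up or down by more than 3 SD of buffer-only wells, on both duplicate plates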
HEK293 MPD ctr-2: counter-screen for TRPC6 modulators: effect in parental HEK293 cells | shares compounds with TRPC6 inhibitor | membrane potential dye fluorescence | membrane potential signal change, % at 10 µM | actives 51% (n = 2,400);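 active means membrane potential signal moves up or down beyond 5 SD from buffer-only wells, on both duplicate plates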
HEK293 MPD ctr 2-2: parental HEK293 nonspecific activity of TRPC6 modulators, second screen | shares compounds with TRPC6 inhibitor | membrane potential dye fluorescence; after compound, maximal acetylcholine stimulation | inhibition, % at 10 µM | actives 14% (n = 2,400);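 active means membrane potential signal drops by more than 5 SD from the mean control signal, in both duplicate plates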
TRPC4 ctr mod: selectivity of TRPC6 modulators against mouse TRPC4 | shares compounds with TRPC6 inhibitor | HEK293 TRPC4/mu-opioid, membrane potential fluorescence | percent change from control (negative = decrease, positive = increase), % at 10 µM | actives 69% (n = 2,400);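 active means membrane potential signal moved up or down beyond 5 SD of buffer control wells, in both duplicate plates, actives on both sides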
TRPC4 ctr inh 2: mouse TRPC4 off-target activity of TRPC6 modulators, second screen. shares compounds with TRPC6 inhibitor. HEK293 TRPC4/mu-opioid, membrane potential dye fluorescence; stimulated with maximal-effect DAMGO. inhibition, % at 10 µM. actives 55% (n = 2,400);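 active means drop in membrane potential signal beyond 5 SD of the control wells in both duplicate plates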;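 further: TRPC4 counter screen for TRPC6 hits run under conditions tuned for TRPC6 not TRPC4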
TRPC6 block conf: mouse TRPC6 inhibitor confirmation. AID 488960. actives 43% (n = 3,300). shares compounds with TRPC6 inhibitor. inhibition, % at 10 µM. HEK293-TRPC6, membrane potential dye, ACh-evoked depolarization;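 active means fluorescence ratio falls more than 5 SD below the full-stimulation control mean, in both duplicate runs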;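 further: integrated fluorescence ratio of peak minus minimum over baseline after agonist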
TRPC6 act conf: confirmation of mouse TRPC6 activators | actives 11% (n = 2,800) | AID 488961 | HEK293-TRPC6 membrane potential dye fluorescence, FDSS | activation, % at 10 µM | shares compounds with TRPC6 inhibitor;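 active means ratio signal rise beyond 5 SD above unstimulated control wells' mean, seen in both duplicate runs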
Large screens that a line does not name were inactive (follow-up assays come after a bar, where shown).

Cc1cc(N2CCN(c3ncccn3)CC2)nc2c(C)cccc12	none
NCCSc1c(-c2ccc(F)cc2)[nH]c2ccccc12	TRPC6 inhibitor -6 | HEK293 MPD ctr-2 inactive | HEK293 MPD ctr 2-2 inactive | TRPC4 ctr mod inactive | TRPC4 ctr inh 2 83% | TRPC6 block conf 77% | TRPC6 act conf inactive
O=C(c1ccncc1)N1N=C(C2CCCCC2)CC1(O)C(F)(F)F (centres undefined)	TRPC6 inhibitor -5.76 | HEK293 MPD ctr-2 inactive | HEK293 MPD ctr 2-2 inactive | TRPC4 ctr mod inactive | TRPC4 ctr inh 2 inactive | TRPC6 block conf inactive | TRPC6 act conf inactive
Cc1cc(NCCNC2=CC(=O)CCC2)nc2ccccc12	TRPC6 inhibitor -5.5 | HEK293 MPD ctr-2 -168% | HEK293 MPD ctr 2-2 inactive | TRPC4 ctr mod -27% | TRPC4 ctr inh 2 31% | TRPC6 block conf inactive | TRPC6 act conf inactive
CCCCc1nnc(NC(=O)c2ccc3c(=O)n4c(nc3c2)CCC4)s1	TRPC6 inhibitor -7.42 | TRPC4 spec 2 inactive | TRPC4 spec -15.2% | HEK293 MPD ctr 2-1 inactive | HEK293 MPD ctr-1 -130.5% | TRPC6 block conf inactive | TRPC6 act conf inactive
COC(=O)c1[nH]c2cc(C)ccc2c1NC(=O)CN1CCCc2ccccc21	TRPC6 inhibitor -11 | TRPC4 spec 2 inactive | TRPC4 spec -10.5% | HEK293 MPD ctr 2-1 inactive | HEK293 MPD ctr-1 inactive | TRPC6 block conf inactive | TRPC6 act conf inactive
CCCC1CC(c2csc(N)n2)CCO1 (centres undefined)	none
CCOC(=O)c1ccc(NC(=O)CC2C(=O)N(c3ccc(F)cc3)C(=O)N2CCC(C)C)cc1 (centres undefined)	TRPC6 inhibitor -5.8 | HEK293 MPD ctr-2 inactive | HEK293 MPD ctr 2-2 inactive | TRPC4 ctr mod inactive | TRPC4 ctr inh 2 inactive | TRPC6 block conf 42%
CCCCNC(=O)CCn1nc(-c2ccccc2)ccc1=O	none
CCN1CCCC(OC(=O)c2cc(-c3ccccc3Cl)nc3ccccc23)C1 (centres undefined)	TRPC4 PAM 22, TRPC6 inhibitor -5.5 | HEK293 MPD ctr-2 134.0% | HEK293 MPD ctr 2-2 inactive | TRPC4 ctr mod 24.5% | TRPC4 ctr inh 2 45.0% | TRPC6 block conf inactive
COC(=O)c1cnc(Oc2ccc(NC(=O)NC(=O)c3c(F)cccc3Cl)cc2)cc1C(F)(F)F	none
CCOC(=O)c1cnc2c(C)cccc2c1NCCCN1CCOCC1	TRPC6 inhibitor -6.75 | TRPC4 spec 2 58.5% | TRPC4 spec inactive | HEK293 MPD ctr 2-1 -31.0% | HEK293 MPD ctr-1 inactive | TRPC6 block conf inactive | TRPC6 act conf inactive
Cc1cc(C)c(S(=O)(=O)N2CCN(CCO)CC2)c(C)c1	none
Cc1ccc(S(=O)(=O)c2cc3c(=O)n4ccccc4nc3n(CCCN3CCOCC3)c2=N)cc1C	TRPC6 inhibitor -6.2 | HEK293 MPD ctr-2 -250% | HEK293 MPD ctr 2-2 66% | TRPC4 ctr mod -52% | TRPC4 ctr inh 2 80% | TRPC6 block conf 66% | TRPC6 act conf inactive
CC(C)c1c(O)nc(SCCC(=O)O)[nH]c1=O	none
Cc1cc(Cl)ccc1OCC(=O)OC(C)C(=O)NC(N)=O (centres undefined)	none
CC1CCCCN1CCCNC(=O)C1CCN(c2nc3ccccc3o2)CC1 (centres undefined)	none
C=C(C)Cn1c(C2CC(=O)N(Cc3ccccc3)C2)nc2ccccc21 (centres undefined)	none
CC(=O)N1CCC(N(CCN2CCOCC2)C(=S)Nc2ccc(C)cc2)CC1	none
Cc1ccc(C)c2[nH]c(=O)c(CN(CCN3CCOCC3)Cc3nnnn3CC3CCCO3)cc12 (centres undefined)	none
c1ccc(-c2nc(-c3ccccn3)nc(-c3ccccn3)n2)nc1	TRPC6 inhibitor -6.7 | TRPC4 spec 2 inactive | TRPC4 spec -19% | HEK293 MPD ctr 2-1 4.0% | HEK293 MPD ctr-1 -266% | TRPC6 block conf inactive | TRPC6 act conf inactive
Cc1ccc(NC(=O)CCN2C(=O)c3cccc4cccc(c34)C2=O)cc1	none
Cc1ccc(C(=O)Nc2nc3ccccc3n2CCN2CCCC2)cc1	TRPC6 inhibitor -11.2 | HEK293 MPD ctr-2 -130.5% | HEK293 MPD ctr 2-2 74.0% | TRPC4 ctr mod -30.5% | TRPC4 ctr inh 2 88.5% | TRPC6 block conf 91.5% | TRPC6 act conf inactive
CCOc1ccc(NC(=O)C[n+]2ccccc2)cc1	none
COc1ccccc1C(=O)C1CCCN(C(=O)c2cn3cc(Cl)ccc3n2)C1 (centres undefined)	TRPC6 inhibitor -8.2 | TRPC4 spec 2 inactive | TRPC4 spec 0.1% | HEK293 MPD ctr 2-1 inactive | HEK293 MPD ctr-1 0.3% | TRPC6 block conf inactive | TRPC6 act conf inactive
